Results collected from several papers.
Each line is one published result; the experiments were not run side by side.
MTNR1A: Melatonin receptor type 1A (MTNR1A, Homo sapiens, UniProt P48039)
CYP51: Sterol 14-alpha demethylase (CYP51, Trypanosoma cruzi, UniProt Q7Z1V1)
Tmem97: Sigma intracellular receptor 2 (Tmem97, Rattus norvegicus, UniProt Q5U3Y7)
F2 trypsin-like site: Prothrombin, trypsin-like site (F2, Bos taurus, UniProt P00735)
FLT3: Receptor-type tyrosine-protein kinase FLT3 (FLT3, Homo sapiens, UniProt P36888)

Cc1ccc(C(=O)Nc2ccc(Oc3cc4cnn(C)c4cc3-c3cn[nH]c3)c(F)c2)c(=O)n1-c1ccc(F)cc1 — Kd (Tyrosine-protein kinase receptor Tie-1 (TIE1, Homo sapiens, UniProt P35590); binding, competition with immobilised ligand): 0.0009 µM
COc1ccc2[nH]cc(CCNC(C)=O)c2c1I — EC50 (MTNR1A; GTPγS binding, agonist, radiometric; cell membranes): 112 nM
CC(C)c1ccc(NC(=O)O[C@@H](Cn2ccnc2)c2ccc(F)cc2)cc1 — Kd (CYP51; binding): 0.083 µM
NC(=S)N/N=C1\C(=O)Nc2ccccc21 — Ki (Tmem97; ligand displacement, radioligand; cell membranes): > 10 µM
O=C(O)CNC(=O)C(=O)O — Kd (Glutamate dehydrogenase 1, mitochondrial (GLUD1, Bos taurus, UniProt P00366); binding, NMR): 10000 µM
CC(C)(C)[C@H](NC(=O)[C@H](CCONC(=N)N)NC(=O)Cc1ccc(CN)cc1)C(=O)N[C@@H](CCCCN)C(=O)NCc1ccc(C(=N)N)cc1 — Ki (F2 trypsin-like site; enzyme activity, inhibitor; pH 8): 10 µM
Nc1nc(NCc2ccc(Oc3ccccc3)cc2)nc(-c2c(F)cccc2CO)n1 — Ki (MTNR1A; cell-free assay, radioligand): 5.9 µM
Cc1cnc(-c2ccc(-c3ccc(NC(=O)Nc4c(F)cc(F)cc4F)cc3F)c3c2C(=O)NC3)[nH]1 — Kd (Aurora kinase C (AURKC, Homo sapiens, UniProt Q9UQB9); binding, competition with immobilised ligand): 0.0011 µM
CC(C)Nc1ccnc(Nc2cccc(C(C)(C)C)c2)n1 — IC50 (FLT3; enzyme activity, inhibitor): 17.2 µM
CCC(=O)NC1Cc2ccccc2C(c2ccccc2)C1 (stereo not shown) — EC50 (MTNR1A; β-arrestin recruitment, agonist): 759 nM
COC(=O)c1cccc(-c2cccc(Nc3nccc(NC4CCCCC4)n3)c2)c1 — IC50 (FLT3; enzyme activity, inhibitor): 13.3 µM
CCc1ccc2scc(CCNC(C)=O)c2c1 — EC50 (MTNR1A; cAMP, agonist, TR-FRET): 39.8 nM
CC(C)c1nc2cc(OCCCCN3CCN(c4cccc5c4OCCO5)CC3)ccc2s1 — Ki (5-hydroxytryptamine receptor 2C (HTR2C, Homo sapiens, UniProt P28335); cell-free assay, radioligand): 0.092 µM
COc1ccc2c(ccn2CCCCN2Cc3cc(OC)c(OC)cc3C2)c1 — Ki (Tmem97; ligand displacement, radioligand; cell membranes): 0.00891 µM
O=C(NCCN1CCCCC1)c1cc(Br)ccc1OCCF — Ki (Tmem97; ligand displacement, radioligand; cell membranes): 0.0102 µM
COC(=O)c1sc(N(C)Cc2ccc(OC)c(O)c2)nc1Cl — EC50 (MTNR1A; cAMP, agonist, luciferase): 14.5 nM
O=C(NCCc1cccc2ccccc12)C1CCC1 — EC50 (MTNR1A; cAMP, agonist, TR-FRET): 1660 nM
Cn1cc(C[C@@H](N)C(=O)O)c2ccccc21 — Ki (Dihydrofolate reductase (DHFR, Homo sapiens, UniProt P00374); enzyme activity, inhibitor; pH 7): 810 µM
c1cncc(-c2cccc(Nc3nccc(NC4CCNCC4)n3)c2)c1 — IC50 (FLT3; enzyme activity, inhibitor): 0.008 µM
CCOc1ccc(CNc2cccnc2)cc1 — EC50 (MTNR1A; cAMP, agonist, luciferase): 63.5 nM
CC(C)(C)Nc1ccnc(Nc2cccc(-c3cccnc3)c2)n1 — IC50 (FLT3; enzyme activity, inhibitor): 0.013 µM
O=C(NCCCn1ccnc1)O[C@H](Cn1ccnc1)c1ccc(F)cc1 — Kd (CYP51; binding): 0.6 µM
c1cncc(C2CCCC(Nc3nccc(NC4CCCCC4)n3)C2)c1 (stereo not shown) — IC50 (FLT3; enzyme activity, inhibitor): > 23 µM
COc1cccc2c1CCN(C(=O)c1cc(=O)n(C)cc1Br)C2 — EC50 (MTNR1A; cAMP, agonist, luciferase): 96.3 nM
O=C(O[C@@H](Cn1ccnc1)c1ccccc1)c1ccc(-c2ccccc2)cc1 — Kd (CYP51; binding): 0.087 µM
CC(C)(C)[C@H](NC(=O)[C@H](CCONC(=N)N)NC(=O)Cc1ccc(CNC(=N)N)cc1)C(=O)N[C@@H](CCCCN)C(=O)NCc1ccc(C(=N)N)cc1 — Ki (F2 trypsin-like site; enzyme activity, inhibitor; pH 8): 61 µM
Cc1cc(Nc2cc3ncccc3c(N[C@@H]3C[C@H]4CC[C@@H](C3)N4CCC#N)n2)n[nH]1 — Kd (Aurora kinase A (AURKA, Homo sapiens, UniProt O14965); binding, competition with immobilised ligand): 0.066 µM
CC(C)(C)[C@H](NC(=O)[C@H](CCCNC(=N)N)NC(=O)Cc1ccc(CN)cc1)C(=O)N[C@@H](CCONC(=N)N)C(=O)NCc1ccc(C(=N)N)cc1 — Ki (F2 trypsin-like site; enzyme activity, inhibitor; pH 8): 13 µM
Cc1cc2nc3c(=O)[nH]c(=O)nc-3n(C[C@H](O)[C@H](O)[C@H](O)COP(=O)(O)OP(=O)(O)OC[C@H]3O[C@@H](n4cnc5c(N)ncnc54)[C@H](O)[C@@H]3O)c2cc1C — Kd (DNA topoisomerase 2-alpha (TOP2A, Homo sapiens, UniProt P11388); binding; lysate): 0.141 µM
O=C(Nc1ccc(Sc2ccc([N+](=O)[O-])cc2)cc1)O[C@@H](Cn1ccnc1)c1ccc(Cl)cc1 — Kd (CYP51; binding): 0.715 µM
COc1cc2c(cc1OC)CN(CCCCn1ccc3c(OC)cccc31)C2 — Ki (Tmem97; ligand displacement, radioligand; cell membranes): 0.0063 µM
Clc1ccc(CNc2cccc(-c3nnc[nH]3)c2)cc1Cl — EC50 (MTNR1A; cAMP, agonist, luciferase): 229 nM
c1ccc(-c2ccc(Nc3nccc(NC4CCCCC4)n3)cc2)nc1 — IC50 (FLT3; enzyme activity, inhibitor): 1.88 µM
COC(=O)c1nccc(N(C)CC2CCCCC2O)n1 (stereo not shown) — EC50 (MTNR1A; cAMP, agonist, luciferase): 1860 nM
COc1cc2c(CCNC(C)=O)c[nH]c2cc1I — EC50 (MTNR1A; cAMP, agonist, TR-FRET): 6.61 nM
COC(=O)c1cc(Cn2ccc(C(C)=O)n2)c(C)s1 — EC50 (MTNR1A; cAMP, agonist, luciferase): 74.9 nM
Fc1ccc(Nc2nccc(NC3CCCCC3)n2)cc1 — IC50 (FLT3; enzyme activity, inhibitor): 3.3 µM
COC(=O)c1cc(CSc2nnc(C3CC3)[nH]2)cs1 — EC50 (MTNR1A; cAMP, agonist, luciferase): 7.57 nM
COc1ccc2ncn(CCNC(C)=O)c2c1 — EC50 (MTNR1A; GTPγS binding, agonist, radiometric; cell membranes): 2190 nM
COc1cccc(-c2cccc(Nc3nccc(NC(C)C)n3)c2)c1 — IC50 (FLT3; enzyme activity, inhibitor): 6.97 µM
COc1ccc2c(c1)N(Cc1cccc3[nH]ccc13)CCO2 — EC50 (MTNR1A; cAMP, agonist, luciferase): 20.8 nM
COc1cc2c(CCNC(C)=O)c(I)[nH]c2cc1[N+](=O)[O-] — EC50 (MTNR1A; GTPγS binding, agonist, radiometric; cell membranes): 20.9 nM
CCCN1CCN(c2ccc(-c3cncc(Cl)c3N3CCC4(CCNC4=O)CC3)cc2)CC1 — Kd (Myotonin-protein kinase (DMPK, Homo sapiens, UniProt Q09013); cell-free assay; lysate): 18.4 µM
